Laboratory results from ChEMBL document CHEMBL2401628, “Low toxicity and unprecedented anti-osteoclast activity of a simple sulfur-containing gem-bisphosphonate: a comparative study” (Eur J Med Chem, 2013).
Calls of active or inactive are those of the source. No cut-off for these calls is given here.

Assays:
[1] = system: L929; assay: Cytotoxicity against mouse L929 cells assessed as reduction of cell viability at 100 uM after 72 hrs by neutral-red uptake assay; format: cell-based; conditions: l929, 72 h
How it was run: (§1)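 Mouse L929 fibroblasts in DMEM with 10% FCS, seeded 0.8 × 10³ cells/well and allowed to adhere 24 h. They were then exposed to serial dilutions of compound (stocks 10 mM in PBS pH 7.4) for 72 h; untreated medium served as negative control. Cells took up 0.4% neutral red diluted 1:80 for 2 h at 37 °C, and dye was extracted in 50% ethanol/1% acetic acid and read at 540 nm. Result is the OD ratio of treated to negative control, triplicate wells, 5 experiments.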

[2] = system: PBMC; assay: Antiosteoclast activity in human PBMC assessed as reduction of osteoclasts formation by measuring TRAcP positive multinucleated cells at 10 uM after 7 days; format: functional, cell-based
How it was run: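 Blood mononuclear cells from healthy donors, adhered 1 h, then cultured 7 days in osteoclast differentiation medium with drug added from the start. Cells were fixed in 3% paraformaldehyde/2% sucrose, permeabilized in 0.5% Triton, and stained for TRAcP for 60 min at 37 °C. TRAcP-positive multinucleated cells were counted as % of untreated differentiated cultures, duplicate wells, 4 cultures from 2 donors.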

[3] = system: Hydroxyapatite; assay: Binding affinity to hydroxyapatite at 0.07 mmol up to 120 hrs by 31P NMR-spectroscopy relative to H3PO4
[4] = system: L929; assay: Cytotoxicity against mouse L929 cells assessed as reduction of cell viability at 10 to 100 uM after 72 hrs by neutral-red uptake assay; format: cell-based; conditions: l929, 72 h; how it was run: as §1
[5] = system: Osteoclast; assay: Inhibition of human osteoclast-mediated type 1 bone collagen degradation assessed as release of europium-labeled collagen fragments at 0.1 uM after 7 days by time-resolved fluorescence assay; format: functional, cell-based
How it was run: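 Mononuclear cells were seeded on Europium-labelled human type I collagen and cultured 7 days in differentiation medium, then drug was added; total culture time was 14 days. Released fragments in supernatant were measured by time-resolved fluorescence (excitation 340 nm, emission 615 nm). Result is the RFU ratio of treated to untreated osteoclasts, quadruplicate wells, 2 donors.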

[6] = system: Osteoclast; assay: Inhibition of human osteoclast-mediated type 1 bone collagen degradation assessed as release of europium-labeled collagen fragments at 10 uM after 7 days by time-resolved fluorescence assay; format: functional, cell-based
How it was run: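 Adherent monocytes from Ficoll-isolated peripheral blood of healthy donors were seeded on human type I bone collagen and differentiated in osteoclast medium for 7 days. They were then exposed to three drug concentrations until day 14. Supernatant was mixed with fluorophore-releasing reagent and Europium-labelled fragments were read by time-resolved fluorescence (ex 340, em 615 nm). Values are the RFU ratio of treated to untreated osteoclasts, from 2 donors in quadruplicate.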

[7] = system: Osteoclast; assay: Induction of apoptosis in human osteoclasts at 100 uM after 7 days using Hoechst 33258 staining; format: functional, cell-based
How it was run: (§2)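 Blood mononuclear cells from donors were differentiated into osteoclasts for 7 days, then exposed to drug for a further 7 days. After fixing, cells were stained with phalloidin-TRITC 0.3 mg/mL plus Hoechst 33258 for 30 min at room temperature. Multinucleated F-actin-ring cells with apoptotic nuclear bodies were counted over the whole well as % of all multinucleated cells, duplicate wells, 4 cultures from 2 donors.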

[8] = system: Osteoclast; assay: Proapoptotic activity in human osteoclasts at 10 uM after 7 days using Hoechst 33258 staining; format: functional, cell-based; how it was run: as §2
[9] = system: L929; assay: Cytotoxicity against mouse L929 cells assessed as reduction of cell viability after 72 hrs by neutral-red uptake assay; format: cell-based; conditions: l929, 72 h; how it was run: as §1

| SMILES | Activity [1] | inhibition [2] | Activity [3] [%] | Activity [4] | inhibition [5] | inhibition [6] | Activity [7] | Activity [8] | Activity [9] |
| --- | --- | --- | --- | --- | --- | --- | --- | --- | --- |
| O=P(O)(O)C(CN1CCOCC1)P(=O)(O)O | Toxic | Active | 65 | Toxic | – | – | – | – | – |
| O=P(O)(O)C(CSCCO)P(=O)(O)O | Toxic | Active | 70 | Toxic | inactive | Active | Active | Active | – |
| NCCC(O)(P(=O)(O)O)P(=O)(O)O [PAMIDRONIC ACID] | – | Active | – | – | inactive | – | Active | inactive | Dose-dependent effect |
| O=P(O)(O)C(CNc1ccccn1)P(=O)(O)O | – | Active | 94 | – | Active | Active | Active | Active | Dose-dependent effect |
| O=P(O)(O)C(CSc1ccccc1)P(=O)(O)O | Toxic | inactive | 34 | Toxic | – | – | – | – | – |
| O=P(O)(O)C(O)(Cn1ccnc1)P(=O)(O)O | – | – | 82 | – | – | – | – | – | – |
| O=P(O)(O)C(CNc1ccccc1)P(=O)(O)O | Toxic | Active | 66 | Toxic | – | – | – | – | – |
